# BaF3 parental = reduces parental Ba/F3 cell viability, JAK2V617F counter-screen; CellTiter-Glo ATP luminescence; inhibition, % at 5.6 µM; 220,000 compounds, 1.1% hits; AID 1486;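 active = inhibition above a per-campaign cutoff, the mean inhibition of all tested compounds plus 3 SD, cut at about 27% in these data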;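 also: 0% = DMSO wells and 100% = JAK Inhibitor I control wells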
# MT stabilizer = stabilizes microtubules in HeLa cells; HeLa tubulin immunostaining HCS, 24 h; share of cells brighter than vehicle mean+2SD; % tubulin-high responders, % at 10 µM; 200,000 compounds, 0.83% hits; AID 2205;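 active = plate Z-score above 3 for both tubulin-high and condensed-nucleus cell shares, with cell loss under 80%, at 10 µM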;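 also: anti alpha tubulin signal scored within the nucleus-defined area of each cell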
# Ba/F3 V617F tox = lowers viability of Ba/F3 cells expressing EpoR and JAK2V617F; ATP luminescence; inhibition, % at 5.6 µM; 220,000 compounds, 1.1% hits; AID 1446;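 active = inhibition above the campaign mean plus 3 SD over all tested compounds, cut at about 24% in these data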;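 also: cytokine-independent growth of Ba/F3 cells driven by EpoR plus mutant JAK2; 0% = DMSO-treated cells and 100% = JAK inhibitor I control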
# KLF5 inhibitor = suppresses KLF5 promoter-driven expression. inhibition, % at 5 µM. DLD-1 KLF5 promoter-luciferase reporter, luminescence. 290,000 compounds, 0.23% hits;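 active = inhibition above a per-plate limit of that plate's mean compound inhibition plus 3 SD, cut at about 60% in these data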;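 also: 0% = DMSO wells and 100% = LY294002 at 200 µM; higher means less KLF5 promoter-driven luciferase light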
# IEC-6 tox-1 = kills IEC-6 intestinal cells in KLF5 counter-screen. AID 1825. inhibition, % at 5 µM. IEC-6 cytotoxicity, luminescence viability. 290,000 compounds, 0.78% hits;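 also: 0% = plate median of test compound wells and 100% = cytotoxic reference compound wells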
# b-catenin transl = modulators of beta-catenin nuclear translocation; nuclear translocation activity, % at 5 µM; HeLa beta-catenin nuclear translocation, immunofluorescence imaging; 190,000 compounds, 0.3% hits;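 active = nuclear translocation activity above 50% at 5 µM, with a well cell count of 50 or more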;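 also: per-cell ratio of nuclear to cytoplasmic median beta-catenin stain intensity; plate controls were DMSO negative control for no effect and GSK-3 inhibitor IX positive control for full effect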
#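 Test system: human HeLa cells, endogenous beta-catenin. Times: 24 h compound exposure, 37°C. Measured by: beta-catenin immunofluorescence imaging with DAPI.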
# KLF5 confirm = confirmation of KLF5 inhibitors. shares compounds with KLF5 inhibitor. DLD-1 KLF5 promoter firefly luciferase reporter, luminescence. inhibition, % at 4 µM. 610 compounds, 79% hits. AID 1834;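 active = inhibition above a set limit taken from the earlier primary screen, cut at about 63% in these data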;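 also: 0% = DMSO wells and 100% = LY294002 at 200 µM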
# IEC-6 tox-2 = kills rat IEC-6 cells in KLF5 counter-screen | shares compounds with KLF5 inhibitor | IEC-6 rat intestinal cells, viability luminescence | inhibition, % at 4 µM | 610 compounds, 56% hits | AID 1905; in the data active = inhibition above about 23%;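 also: cells exposed to compounds for 48 hours before viability read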
# IEC-6 tox confirm = IEC-6 cytotoxicity, confirmation assay; shares compounds with IEC-6 tox-1; IEC-6 rat intestinal epithelial viability, luminescence; inhibition, % at 5 µM; 1,900 compounds, 63% hits; AID 1907;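 also: 0% = vehicle and 100% = reference cytotoxic drug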
# An asterisk follows results filed as active; x = not tested or not shown. An excerpt weighted towards active compounds, which were near 2.1% of everything screened. Rule as the data show it, unless noted: active = inhibition above about 22%; inactive = the rest.
SMILES,BaF3 parental,MT stabilizer,Ba/F3 V617F tox,KLF5 inhibitor,IEC-6 tox-1,b-catenin transl,KLF5 confirm,IEC-6 tox-2,IEC-6 tox confirm
COc1cc(C(=O)N/N=C/c2ccsc2C)cc(OC)c1OC,85.0*,11.4,83.0*,76.0*,89.3*,162.9*,86.4*,66.4*,60.2*
CS(=O)(=O)Nc1ccc(S(=O)(=O)N2CCCCCC2)cc1,x,x,x,5.4,-2.4,x,x,x,x
CC(=O)c1cccc(CN2CCCC(CCC(=O)NCc3ccc(F)c(F)c3)C2)c1 (centres undefined),6.3,1.2,-0.1,-12.0,0.1,-0.8,x,x,x
CCCC(=O)NC(c1ccccc1Cl)c1ccc2cccnc2c1O (centres undefined),x,x,x,91.0*,97.8*,x,91.3*,77.6*,76.2*
CC(NC(=O)Cn1cccc1C(=O)c1ccccc1)c1ccc2c(c1)OCCO2 (centres undefined),1.0,2.6,-5.4,-13.2,7.2,-0.3,x,x,x
CC1=Nc2ccccc2/C1=C\c1sc(Nc2ccc(C)cc2)nc1O,75.3*,8.5,75.8*,66.3*,79.2*,40.2,85.4*,58.3*,54.0*
COc1ccc(OCc2cccc(C(=O)Nn3cc([N+](=O)[O-])cn3)c2)cc1,11.8,3.7,5.9,93.4*,4.1,1.1,102.6*,5.0,x
CCOc1cc(C#N)c(NC(=O)c2cccnc2)cc1OCC,77.2*,38.9*,84.5*,73.5*,81.8*,x,79.2*,50.4*,56.2*
Cc1cccc2c(C(=O)N3CCN(c4ccccc4)CC3)cc(-c3ccncc3)nc12,x,x,x,64.0*,71.4*,x,71.1*,46.4*,52.7*
Cc1ccc(-c2nnc(SCC(=O)Nc3ccccc3F)o2)cc1,20.9,2.7,14.5,99.6*,28.3*,-0.7,66.0*,5.4,16.6
CC(=O)NC(c1ccccc1)c1cc(Cl)c2cccnc2c1O (centres undefined),x,x,x,89.3*,83.1*,x,73.7*,87.2*,72.5*
O=C(CCc1nnc(CCCCc2ccccc2)o1)N1CCCCC1CCO (centres undefined),-0.1,x,0.4,17.0,2.7,1.6,x,x,x
CN(Cc1cn(C)nc1-c1ccc(Oc2ccccc2)cc1)C1CCOC1 (centres undefined),3.8,x,-0.5,-13.3,-1.6,0.4,x,x,x
Cc1ccc(-c2c[n+](CC(=O)N3c4ccccc4Sc4ccccc43)c3n2CCC3)cc1,6.6,2.6,1.1,-12.1,1.0,0.0,x,x,x
O=C(N/N=C/c1cccnc1)c1cccc(Cl)c1,x,x,x,-63.6,-5.1,x,x,x,x
CC(=O)Nc1ccccc1C(=O)C(=O)Nc1cccc(C(=O)N2CC(C)CC(C)C2)c1 (centres undefined),4.8,23.8,-2.5,-9.6,4.4,-2.3,x,x,x
O=C1OCC2=C1C(c1ccc(F)cc1)c1cc3c(cc1N2)OCO3 (centres undefined),15.6,6.9,59.0*,68.3*,76.6*,74.3*,88.2*,85.9*,83.6*
CCOc1ccc(N(CC(=O)Nc2ccccc2OCC)S(=O)(=O)c2c(C)noc2C)cc1,x,x,x,74.9*,90.4*,x,79.4*,58.6*,54.3*
CN(C)c1ncnc2c1ncn2C1OC(CO)C(O)C1O (centres undefined),13.2,9.7,7.6,65.1*,50.9*,16.7,70.1*,48.1*,70.6*
Cc1nn2c(-c3ccccc3)ccnc2c1Br,x,x,x,-10.8,10.4,x,x,x,x
Cc1cccc(/C=N/NC(=O)c2ccc3c(c2)OCCO3)c1O,x,x,x,69.8*,99.1*,x,39.0,14.2,18.0
CC1CCN(Cc2c(C(=O)N/N=C/c3ccccc3O)nnn2-c2nonc2N)CC1,x,x,x,70.2*,47.2*,x,85.1*,15.7,41.8*
COc1ccc(NS(=O)(=O)c2nnc(NC(=O)c3ccccc3F)s2)cc1,x,x,x,-31.9,-7.7,x,x,x,x
CCOc1ccccc1CNC(=O)Cn1nc(C)c2c(C)n(-c3ccc(C)cc3)nc2c1=O,x,x,x,-9.0,5.9,x,x,x,x
COc1cc(OC)cc(-c2nc3ccccc3c(=O)n2OC(=O)c2ccc(C)c(C)c2)c1,13.0,1.9,5.2,-4.5,7.8,-2.5,x,x,x
SMILES,BaF3 parental,MT stabilizer,Ba/F3 V617F tox,KLF5 inhibitor,IEC-6 tox-1,b-catenin transl,KLF5 confirm,IEC-6 tox-2,IEC-6 tox confirm
COC(=O)CSCc1nc2ccccc2[nH]c1=O,3.3,3.0,3.4,-23.1,8.2,-1.1,x,x,x
N#CC1=C2SCC(O)(c3ccccc3)N2C(=O)CC1c1cccs1 (centres undefined),75.2*,31.8*,74.4*,72.1*,82.4*,175.5*,74.4*,62.2*,55.5*
Nc1ccc(C(=O)n2c3ccccc3c3ccccc32)cc1,73.1*,45.5*,68.1*,78.8*,82.8*,x,85.4*,59.9*,57.9*
Cc1cc(-c2cc(N)n(-c3ccccc3)n2)c(C)n1C1CCCC1,2.8,4.3,1.6,-12.3,1.4,-5.1,x,x,x
CCOc1ccccc1NS(=O)(=O)c1ccc(-c2cnc(C3CC3)o2)cc1,x,x,x,77.5*,90.2*,x,82.7*,64.0*,58.6*
CC(=O)NC(c1ccc(C(C)C)cc1)c1ccc2cccnc2c1O (centres undefined),x,x,x,81.2*,69.7*,x,82.2*,82.8*,82.8*
Cc1ccc(S(=O)(=O)NC(=O)NC(C)Cc2ccccc2)cc1 (centres undefined),3.6,1.5,1.5,2.0,2.5,-0.7,x,x,x
O=C(CCCN1C(=O)c2ccccc2C1=O)OC1CSCC1NC(=O)c1ccccc1 (centres undefined),-0.1,1.9,-0.3,-21.4,1.9,-2.2,x,x,x
CC(=O)Nc1ccc(S(=O)(=O)NC2C3(C)CCC(C3)C2(C)C)cc1 (centres undefined),x,x,x,-26.7,-1.5,x,x,x,x
O=C(NC(=O)c1ccccc1)Nc1ccccn1,x,x,x,84.3*,13.2,x,65.6*,32.5*,x
CCOc1ccc2[nH]c(C(=O)N/N=C/c3ccc(OC)cc3)cc2c1,x,x,x,65.9*,84.4*,x,73.3*,58.4*,58.0*
CCCCOc1ccc(/C=C/C(=O)OCC(=O)c2c(N)n(C)c(=O)n(C)c2=O)cc1OCC,-1.0,3.6,-1.2,1.9,-0.1,0.1,x,x,x
CCn1c2ccccc2c2cc(NC(=O)COc3ccc(OC)cc3)ccc21,3.5,1.9,-1.4,-37.2,5.0,x,x,x,x
OC(CON=C1c2ccccc2-c2ccccc21)CN1CCNCC1 (centres undefined),6.5,4.5,2.8,-7.9,0.1,0.8,x,x,x
